ChEMBL document CHEMBL3272036, “Reactions of 2-acyloxyisobutyryl halides with nucleosides. Synthesis and biological evaluation of some 3"-acyl and 3',5'-diacyl derivatives of 1-beta-D-arabinofuranosylcytosine” (J Med Chem, 1976)
Converted amounts (≈) assume the structure as drawn. The source made the active and inactive calls. The calls are words filed in the database; no cut-off is given here.

Columns and labels:
L1210 [1] = experiment: Antitumor activity against mouse L1210 cells allografted in BDF1 mouse assessed as survival at 200 mg/kg, ip administered as single dose measured on day 30 relative to vehicle-treated control; format: functional, organism-based; parameters: dose 200 mg/kg
Summary of the method: (§1)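 Leukemic L1210 cells were introduced into mice. Each compound was then given as a single intraperitoneal injection 24 h later. Activity is expressed as % increase in life span (ILS), with the count of 30-day survivors per group. Doses tested were 100, 200, 500 and 1000 mg/kg.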

HeLa = experiment: Cytotoxicity against human HeLa cells after 48 hrs by Coulter counter analysis; format: functional; conditions: read-out: ED50 (the source's name)
Vaccinia virus = experiment: Antiviral activity against Vaccinia virus IHD infected in African green monkey BGM cells assessed as plaque reduction measured on day 5 by disk diffusion assay; format: functional; conditions: Orthopoxvirus vaccinia, 120 h, read-out: ED50 (the source's name)
Herpesviridae sp. = experiment: Antiviral activity against Herpes Simplex virus HF infected in African green monkey BGM cells assessed as plaque reduction measured on day 5 by disk diffusion assay; format: functional; conditions: 120 h, read-out: ED50 (the source's name)
L1210 [2] = experiment: Antitumor activity against mouse L1210 cells allografted in BDF1 mouse assessed as increase in life span at 200 mg/kg, ip administered as single dose relative to vehicle-treated control; format: functional; conditions: route intraperitoneal
Summary of the method: (§2)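 Single intraperitoneal injection given 24 h after the leukemic cells were introduced, at 100, 200, 500 or 1000 mg/kg. Read-out is % increase in life span (ILS), with the count of 30-day survivors per group recorded (group sizes 7–8 mice).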

L1210 [3] = experiment: Antitumor activity against mouse L1210 cells allografted in BDF1 mouse assessed as increase in life span at 1000 mg/kg, ip administered as single dose relative to vehicle-treated control; format: functional; conditions: route intraperitoneal; summary of the method: as §2
L1210 [4] = experiment: Antitumor activity against mouse L1210 cells allografted in BDF1 mouse assessed as survival at 1000 mg/kg, ip administered as single dose measured on day 30 relative to vehicle-treated control; format: functional, organism-based; parameters: dose 1000 mg/kg; summary of the method: as §1
L1210 [5] = experiment: Antitumor activity against mouse L1210 cells allografted in BDF1 mouse assessed as increase in life span at 500 mg/kg, ip administered as single dose relative to vehicle-treated control; format: functional; conditions: route intraperitoneal; summary of the method: as §2
L1210 [6] = experiment: Antitumor activity against mouse L1210 cells allografted in BDF1 mouse assessed as survival at 500 mg/kg, ip administered as single dose measured on day 30 relative to vehicle-treated control; format: functional, organism-based; parameters: dose 500 mg/kg; summary of the method: as §1
L1210 [7] = experiment: Antitumor activity against mouse L1210 cells allografted in BDF1 mouse assessed as increase in life span at 100 mg/kg, ip administered as single dose relative to vehicle-treated control; format: functional; conditions: route intraperitoneal; summary of the method: as §2
L1210 [8] = experiment: Antitumor activity against mouse L1210 cells allografted in BDF1 mouse assessed as survival at 100 mg/kg, ip administered as single dose measured on day 30 relative to vehicle-treated control; format: functional, organism-based; parameters: dose 100 mg/kg; summary of the method: as §1

SMILES	Activity (L1210 [1])	EC50 (HeLa) [mg/L]	EC50 (Vaccinia virus) [µM]	EC50 (Herpesviridae sp.) [µM]	ILS at 200 mg/kg (L1210 [2]) [%]	ILS at 1000 mg/kg (L1210 [3]) [%]	Activity (L1210 [4])	ILS at 500 mg/kg (L1210 [5]) [%]	Activity (L1210 [6])	ILS at 100 mg/kg (L1210 [7]) [%]	Activity (L1210 [8])
CCCCCCCCCCCCCCCCCC(=O)OC[C@H]1O[C@@H](n2ccc(N)nc2=O)[C@@H](O)[C@@H]1OC(=O)CCCCCCCCCCCCCCCCC	inactive	10 (≈ 12.9 µM)	> 30	> 30	124	> 328	–	–	–	–	–
CCCCCCCCCC(=O)OC[C@H]1O[C@@H](n2ccc(N)nc2=O)[C@@H](O)[C@@H]1OC(=O)CCCCCCCCC	–	0.11 (≈ 0.199 µM)	0.35	0.78	> 214	-4	inactive	> 205	–	–	–
CCCCCCCCC(=O)OC[C@H]1O[C@@H](n2ccc(N)nc2=O)[C@@H](O)[C@@H]1OC(=O)CCCCCCCC.Cl	inactive	0.08	0.19	0.52	71	–	–	–	–	–	–
CC(=O)O[C@H]1[C@H](O)[C@H](n2ccc(N)nc2=O)O[C@@H]1CO	inactive	0.14 (≈ 0.491 µM)	0.58	1.45	19	–	–	20	inactive	14	inactive
CCCCCCCC(=O)OC[C@H]1O[C@@H](n2ccc(N)nc2=O)[C@@H](O)[C@@H]1OC(=O)CCCCCCC.Cl	inactive	0.13	0.22	2.6	20	46	inactive	–	–	-28	inactive
C=CCCCCCCCC(=O)OC[C@H]1O[C@@H](n2ccc(N)nc2=O)[C@@H](O)[C@@H]1OC(=O)CCCCCCCC=C.Cl	–	0.1	–	–	–	–	–	–	–	–	–
CCCCCCCCCCCCCCCCCCCC(=O)O[C@H]1[C@H](O)[C@H](n2ccc(N)nc2=O)O[C@@H]1CO	inactive	0.1 (≈ 0.186 µM)	> 30	> 30	164	> 295	Active	> 274	–	91	inactive
CC(=O)OC[C@H]1O[C@@H](n2ccc(N)nc2=O)[C@@H](O)[C@@H]1OC(C)=O.Cl	inactive	0.06	3.2	16	10	–	–	–	–	–	–
CCCCCCCCCCCCCCCCCCCC(=O)OC[C@H]1O[C@@H](n2ccc(N)nc2=O)[C@@H](O)[C@@H]1OC(=O)CCCCCCCCCCCCCCCCCCC	inactive	> 10	> 30	> 30	39	> 205	–	–	–	87	inactive
CCCCCCCCCCCCCCCCCCCCCC(=O)OC[C@H]1O[C@@H](n2ccc(N)nc2=O)[C@@H](O)[C@@H]1OC(=O)CCCCCCCCCCCCCCCCCCCCC	inactive	> 10	> 30	> 30	27	113	inactive	–	–	10	inactive
CCCC(=O)O[C@H]1[C@H](O)[C@H](n2ccc(N)nc2=O)O[C@@H]1CO	inactive	0.11 (≈ 0.351 µM)	1.2	2.8	13	–	–	22	inactive	–	–
CCCCCCCCCCC(=O)O[C@H]1[C@H](O)[C@H](n2ccc(N)nc2=O)O[C@@H]1CO	–	0.04 (≈ 0.0972 µM)	0.1	0.12	> 125	–	–	> 99	–	> 127	–
CCCCCCCCCCCCCC(=O)OC[C@H]1O[C@@H](n2ccc(N)nc2=O)[C@@H](O)[C@@H]1OC(=O)CCCCCCCCCCCCC	Active	1.4 (≈ 2.11 µM)	5.7	10	> 240	-12	inactive	> 105	–	> 255	–
CCCCCCCCCCCCCC(=O)O[C@H]1[C@H](O)[C@H](n2ccc(N)nc2=O)O[C@@H]1CO	Active	0.08 (≈ 0.176 µM)	0.18	0.64	> 284	-23	inactive	-21	inactive	> 266	–
CCCC(=O)OC[C@H]1O[C@@H](n2ccc(N)nc2=O)[C@@H](O)[C@@H]1OC(=O)CCC	inactive	0.11 (≈ 0.287 µM)	1.15	5.2	8	–	–	–	–	14	inactive
CCCCCCC/C=C\C(=O)O[C@H]1[C@H](O)[C@H](n2ccc(N)nc2=O)O[C@@H]1CO.Cl	inactive	0.06	0.11	0.23	22	–	–	–	–	–	–
CCCCCCCC/C=C/CCCCCCCC(=O)O[C@H]1[C@H](O)[C@H](n2ccc(N)nc2=O)O[C@@H]1CO	–	0.05 (≈ 0.0985 µM)	0.94	1.5	> 258	–	–	–	–	> 246	–
CCCCCCCCCCCCCCCC(=O)OC[C@H]1O[C@@H](n2ccc(N)nc2=O)[C@@H](O)[C@@H]1OC(=O)CCCCCCCCCCCCCCC	–	> 10	30	> 30	> 255	> 237	–	–	–	–	–
CCCCCCCCCCCC(=O)OC[C@H]1O[C@@H](n2ccc(N)nc2=O)[C@@H](O)[C@@H]1OC(=O)CCCCCCCCCCC	Active	0.5 (≈ 0.823 µM)	2.05	7.2	> 285	> 260	–	–	–	–	–
CCCCCCCCCCC(=O)OC[C@H]1O[C@@H](n2ccc(N)nc2=O)[C@@H](O)[C@@H]1OC(=O)CCCCCCCCCC	inactive	0.4 (≈ 0.69 µM)	0.3	0.78	> 300	–	–	117	Active	> 280	–
CCCCCC(=O)OC[C@H]1O[C@@H](n2ccc(N)nc2=O)[C@@H](O)[C@@H]1OC(=O)CCCCC	inactive	0.07 (≈ 0.159 µM)	0.22	0.9	11	–	–	–	–	4	inactive
CCCCCCCCC(=O)O[C@H]1[C@H](O)[C@H](n2ccc(N)nc2=O)O[C@@H]1CO	inactive	0.05 (≈ 0.13 µM)	0.1	0.3	59	> 142	–	> 189	–	–	–
Cl.Nc1ccn([C@@H]2O[C@H](COC(=O)Cc3ccccc3)[C@@H](OC(=O)Cc3ccccc3)[C@@H]2O)c(=O)n1	inactive	0.13	2.3	1.3	29	–	–	–	–	–	–
Cl.Nc1ccn([C@@H]2O[C@H](CO)[C@@H](OC(=O)Cc3ccccc3)[C@@H]2O)c(=O)n1	inactive	0.11	0.46	1.5	8	–	–	–	–	–	–
CCCCCCCC/C=C\CCCCCCCC(=O)O[C@H]1[C@H](O)[C@H](n2ccc(N)nc2=O)O[C@@H]1CO	inactive	0.06 (≈ 0.118 µM)	0.73	0.94	67	–	–	–	–	–	–
C=CCCCCCCCCC(=O)O[C@H]1[C@H](O)[C@H](n2ccc(N)nc2=O)O[C@@H]1CO	inactive	0.05 (≈ 0.122 µM)	0.11	0.44	49	> 52	–	> 191	–	–	–
CCCCCCCC/C=C\CCCCCCCCCCCC(=O)OC[C@H]1O[C@@H](n2ccc(N)nc2=O)[C@@H](O)[C@@H]1OC(=O)CCCCCCCCCCC/C=C\CCCCCCCC	inactive	> 10	> 30	> 30	86	–	–	–	–	58	inactive
CCCCCCCCCCCCCCCCCC(=O)O[C@H]1[C@H](O)[C@H](n2ccc(N)nc2=O)O[C@@H]1CO	–	0.13 (≈ 0.255 µM)	0.38	0.7	> 228	-23	inactive	–	–	> 219	Active
